The list is not random: actives were taken first. Their share in the collection is about 6.4%.
PLK1 kinase inh: PLK1 (human) kinase inhibition. P53350. recombinant PLK1 kinase, TR-FRET peptide phosphorylation. AID 619. inhibition, % at 10 µM. 97,000 compounds, 0.53% hits;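 active = inhibition of 50% or more in the single-concentration screen; inactive = inhibition below 50%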;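 note: 0% = DMSO max control and 100% = H-89 dihydrochloride min control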
Target sequence (P53350 whole entry, looked up): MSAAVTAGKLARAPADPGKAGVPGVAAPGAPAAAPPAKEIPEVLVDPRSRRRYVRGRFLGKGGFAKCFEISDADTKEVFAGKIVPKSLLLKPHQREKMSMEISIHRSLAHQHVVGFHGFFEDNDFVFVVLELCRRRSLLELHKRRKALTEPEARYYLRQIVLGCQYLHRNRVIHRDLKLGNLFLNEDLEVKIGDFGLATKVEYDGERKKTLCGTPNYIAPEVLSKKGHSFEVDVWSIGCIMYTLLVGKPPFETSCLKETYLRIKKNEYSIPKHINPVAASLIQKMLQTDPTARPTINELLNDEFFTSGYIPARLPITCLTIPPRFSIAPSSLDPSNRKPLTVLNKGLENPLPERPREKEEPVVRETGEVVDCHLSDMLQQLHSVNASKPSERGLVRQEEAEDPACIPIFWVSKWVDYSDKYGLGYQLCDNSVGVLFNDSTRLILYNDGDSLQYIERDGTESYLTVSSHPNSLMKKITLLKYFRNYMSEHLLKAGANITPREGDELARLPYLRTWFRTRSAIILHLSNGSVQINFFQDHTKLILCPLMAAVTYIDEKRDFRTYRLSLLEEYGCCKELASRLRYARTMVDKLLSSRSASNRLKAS
EphB4 ephrin blk: antagonists of human EphB4-ephrin-B2 interaction; P54760; EphB4 LBD / TNYL-RAW-Alexa532 peptide, fluorescence polarization; 97,000 compounds, 0.15% hits; inhibition, % at 7 µM;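 active = inhibition above the screen-wide mean inhibition plus 3 SD, cut at about 15% in these data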;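 note: 0% = DMSO wells and 100% = excess unlabeled TNYL-RAW peptide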
PostGolgi yeast: growth inhibition of a yeast mutant, post-Golgi transport screen | post-Golgi transport phenotypic cell assay | inhibition, % at 10 µM | 98,000 compounds, 0.9% hits;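 note: yeast cells grown in 1536-well plates; yeast grown about 18 h at 30C before absorbance read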
PLK1 PBD inh: inhibitors of human Plk1 polo box domain binding; P53350; Plk1 PBD phosphopeptide binding, fluorescence polarization; inhibition, %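 (tested at about 20 µM)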; 97,000 compounds, 0.13% hits; in the data active = inhibition above about 34%, passing the limit was not always enough
PostGolgi ctrl: yeast control strain growth, post-Golgi counter-screen | efflux-deficient yeast background strain, growth absorbance A615, 16 h | inhibition, % at 10 µM | 98,000 compounds, 5% hits
Rev-RRE block: HIV Rev-RRE protein-RNA interaction inhibition | inhibition, % at 8 µM | AID 704 | Rev peptide-RRE RNA binding, FRET | 97,000 compounds, 0.79% hits;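 active = inhibition above the screen-wide mean plus 3 SD, cut at about 35% in these data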;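 note: 0% = median DMSO wells and 100% = median Neomycin B control wells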
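Material: labelled RRE RNA duplex and labelled Rev peptide / Buffer or medium: HEPES pH 7.5 salt buffer with EDTA / Compound dosing: single point, 8 µM final nominal compound concentration / Benchmarks: DMSO low control, neomycin B high control / Timing: 5 min preincubation and 15 min binding, 25 °C / Technique: FRET fluorescence readout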
Starred values were filed as active, the others as inactive; / = not tested or not shown; [ ] = remark or other dose. Cut-off read from the data, not from the text of the source, unless noted: active = inhibition above about 30%; inactive = the rest.

SMILES	PLK1 kinase inh	EphB4 ephrin blk	PostGolgi yeast	PLK1 PBD inh	PostGolgi ctrl	Rev-RRE block
O=[n+]1c2c(n([O-])c3cc(F)c(N4CCCC4)cc31)CCC2	-14	6	/	-19	/	66*[fluorescence artefact?]
CCOC(=O)c1ccccc1NC(=O)CSc1nc(N)cc(N)n1	-4	1	/	1	/	4
Cn1c(-c2ccc(C=O)s2)nc2c3ccccc3c3ccccc3c21	-21	7	-1	-25	0	81*
COc1ccc(NC(=O)CSc2nnc(-c3cccnc3)n2Cc2ccco2)c(OC)c1	/	/	10	/	-5	/
c1ccc2c(c1)nc(-c1ccncc1)n1nnnc21	11	-2	2	9	8	7
C/C(=N\Nc1cc(Cl)nc(C)n1)c1ccc(C)cc1	-11	6	/	-14	/	-1
O=C(Cn1cnc2ccccc21)Nc1cc(C(F)(F)F)ccc1N1CCOCC1	/	/	-7	/	-6	/
Cc1ccc(SCCC(=O)Nc2cccc(N(C)S(C)(=O)=O)c2)cc1	8	3	7	-17	-13	5
Cc1cccc(/C=c2\s/c(=C\C(=O)C(C)(C)C)[nH]c2=O)c1	1	-6	-4	-27	36*	13
Cc1c(NS(=O)(=O)c2cccc(C(=O)NCc3ccc(Cl)cc3)c2)c(=O)n(-c2ccccc2)n1C	-7	2	10	-17	31*	2
Cc1ccc(S(=O)(=O)Nc2cccc3cccnc23)cc1	-12	8	-4	-3	22	3
CCCc1nnc(SCc2ccc(C(=O)OC)o2)n1N	-7	39*[fluorescence artefact?]	-5	13	-2	10
O=C(c1ccco1)[C@@H]1[C@@H]2C(=O)N(c3ccc(Br)cc3)C(=O)[C@@H]2C2c3ccccc3C=CN21 (some centres undefined)	2	-2	/	-15	/	41*
CCc1ccc2oc(=O)cc(CN3CCN(c4ccc(F)cc4)CC3)c2c1	10	6	13	-14	38*	3
CCC(OC(=O)c1cc2sccc2n1C)C(=O)NCc1ccco1 (centres undefined)	-6	2	103*	-14	99*	11
COc1cc(/C=C2\SC(c3ccc(C)cc3)=NC2=O)ccc1O	-2	-8	-3	-45	13	77*[fluorescence artefact?]
O=c1[nH]c(=O)n(CCO)c2nnn(Cc3ccccc3)c12	-8	-2	-2	17	-4	4
O=C(Nc1nc(COc2ccccc2)cs1)C12CC3CC(CC(C3)C1)C2	-5	4	1	13	37*	15
COC(=O)c1ccc(N(C(=O)CNC(=O)c2ccco2)C(C(=O)NC2CCCC2)c2ccco2)cc1 (centres undefined)	-14	-10	/	-11	/	3
CCOC(=O)c1c(C)n(C)c2ccc(OC(=O)c3ccoc3)cc12	-5	0	7	11	32*	2
Cc1ccc(OCC(=O)N2CCC(N3CCCCCC3)CC2)cc1	-1	1	-2	10	35*	8
O=C(c1ccc(CS(=O)(=O)c2ccc(Br)cc2)o1)N1CCCCCC1	-18	2	6	3	14	7
COc1ccc(CCn2c(-c3ccco3)nc3nc4ccccc4nc32)cc1	-9	-2	0	4	19	16
COc1cccc(-n2nnnc2S(C)(=O)=O)c1	1	4	17	-10	30*	8
O=c1[nH]c(=O)n(CCOc2ccc(Cl)cc2)cc1Br	-20	-1	4	20	13	5
SMILES	PLK1 kinase inh	EphB4 ephrin blk	PostGolgi yeast	PLK1 PBD inh	PostGolgi ctrl	Rev-RRE block
COc1cc2c(C#N)c(N3CCCCC3)nc(N)c2c(N)n1	-8	-14	-9	-12	18	28
N#C/C(=C/c1ccc(Sc2nc3ccccc3[nH]2)o1)c1cccc(F)c1	0	4	2	-30	55*	16
COC(=O)c1cc(NC(=O)CC2NC3CCCCC3NC2=O)cc(C(=O)OC)c1 (centres undefined)	-12	2	-8	4	-6	5
O=C(CCSc1ccc(Cl)cc1)NC1CCCCC1	-11	3	0	-27	6	4
COc1ccc(-c2nc3c(c(=O)[nH]c(=O)n3Cc3ccccc3)n2Cc2ccccc2)cc1	-9	3	-1	1	35*	8
CC(=O)Nc1ccc(NC(=O)CN2CCN(c3cccc(C(F)(F)F)c3)CC2)cc1	-11	2	-7	1	6	13
O=C(CCl)Nc1ccc(Oc2cnc3ccccc3n2)cc1	-18	-3	-4	14	5	1
COc1ccc(NC2SC(=O)N(CC(=O)O)C2=O)cc1 (centres undefined)	-11	0	9	10	37*	5
Cc1nn(Cc2c(Cl)cccc2Cl)c(C)c1NC(=O)c1cc(C(C)C)on1	10	3	-10	17	-2	6
CCN(CC)c1ncn(Cc2c(Cl)cccc2Cl)c2ncnc1-2	-7	-3	-36	15	34*	2
O=C(Cn1c(=O)n(Cc2ccc3c(c2)OCO3)c(=O)c2ccccc21)N1CCCc2ccccc21	-16	-3	9	-2	50*	11
CC(C)COC(=O)c1ccc2c(c1O)C(=O)c1ccccc1C2=O	3	3	104*	-18	23	6
CN1CC=C2C(C#N)=C(N)C(C#N)(C#N)C(Cc3ccccc3)C2C1 (centres undefined)	0	0	3	-15	2	72*
CCCn1c(=O)c2ccccc2n2c(SCc3cc(=O)n4ccsc4n3)nnc12	-6	-1	/	17	/	5
CCOc1c2ccc(C(=O)NCc3ccc(C)cc3)cc2nn1CCOC	-10	-2	5	-9	5	1
Cn1c(N)c(C(=O)COC(=O)C2CCCCC2)c(=O)n(C)c1=O	-11	-1	20	-7	-7	7
COc1ccc(Br)cc1C(=O)Nc1cccc(C)c1	-8	5	-3	9	8	7
CCOc1ccc(S(=O)(=O)N(C)CCO)cc1-c1nc2c(C(C)(C)C)nn(C)c2c(=O)[nH]1	-3	-2	-1	-22	18	9
O=S(=O)(c1ccccc1Cl)N1CCCC1c1nc(-c2ccc(Cl)cc2)no1 (centres undefined)	0	-3	-4	-12	27	13
CCN(CC)CCCN1C(=O)C(O)=C(C(=O)c2ccco2)C1c1ccc(OC(C)C)cc1 (centres undefined)	-2	2	-5	-29	43*	7
Cc1ccc(Nc2cc(C)nc(-c3ccccc3O)n2)cc1	-19	-4	-4	18	40*	10
Cc1csc(NC(=O)c2nc(-c3ccccc3)n(-c3ccccc3)n2)n1	/	/	38*	/	8	/

Bioassay records: PubChem BioAssay, several laboratories
